How the values were obtained:
HT-22 [1] = assay: Neuroprotective activity against glutamate-mediated oxidative stress-induced cell death in mouse HT22 cells assessed as survival after 24 hrs by MTT assay; type: functional, cell-based
Method in brief: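 HT22 cells seeded at 4000/well in DMEM-Hepes-GlutaMAX with 10% FBS. After 24 h, 5 mM glutamate was added with or without test compound in fresh medium for 24 h. Viability was read by MTT formazan (OD 550 minus 670 nm), with DMSO vehicle controls. EC50 was the concentration keeping glutamate-exposed viability at 50% of unexposed cells. Mean ± SEM, ≥3 independent experiments.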

HT-22 [2] = assay: Ratio of beta-thujaplicin EC50 to drug EC50 for mouse HT22 cells
HT-22 [3] = assay: Neuroprotective activity against glutamate-mediated oxidative stress-induced cell death in mouse HT22 cells assessed as survival at 10 uM after 24 hrs by MTT assay; type: functional
Method in brief: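 HT22 mouse hippocampal cells seeded at 4000/well in DMEM-Hepes-GlutaMAX with 10% FBS; after 24 h, challenged with 5 mM glutamate plus test compound in fresh medium for 24 h. MTT formazan read as dOD 550–670 nm. % neuroprotection = (CD_vehicle − CD_compound)/CD_vehicle; efficacy classed full/partial/weak as 67–100, 34–66, ≤33%. Mean of ≥3 independent experiments.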

Row | Compound | EC50 (HT-22 [1]; Mus musculus, HT-22, 24 h) | Ratio EC50 (HT-22 [2]) | Efficacy (HT-22 [3]) | EC50 (HT-22 [1]; ht-22)
1 | O=c1c(O)ccccc1CN1CCOCC1 | > 10 µM | <0.5 | – | –
2 | COc1cc(C(C)C)ccc(Cn2cc(Cc3ccccc3)nn2)c1=O | > 10 µM | <0.5 | 30% | –
3 | CC(C)c1ccc(CN2CCOCC2)c(=O)c(O)c1 | 2.56 µM | 1.9 | 87% | –
4 | COc1cc(C(C)C)ccc(COc2ccccn2)c1=O | > 10 µM | <0.5 | – | –
5 | CCOC(=O)N1CCN(Cc2ccc(C(C)C)cc(O)c2=O)CC1 | 1.4 µM | 3.4 | 88% | –
6 | CC(C)c1ccc(CN2CCN(c3ccc([N+](=O)[O-])cc3)CC2)c(=O)c(O)c1 | 1.7 µM | 2.8 | 91% | –
7 | CC(C)c1ccc(CN2CCN(Cc3ccc([N+](=O)[O-])cc3)CC2)c(=O)c(O)c1 | 0.96 µM | 5 | 100% | –
8 | Cc1c(C)c2c(c(C)c1O)CCC(C)(C(=O)N1CCN(Cc3ccc(C(C)C)cc(O)c3=O)CC1)O2 (configuration not stated) | 0.08 µM | 60 | 62% | –
9 | Cc1c(C)c2c(c(C)c1O)CCC(C)(C(=O)NCCN1CCN(Cc3ccc(C(C)C)cc(O)c3=O)CC1)O2 (configuration not stated) | 0.09 µM | 53 | 89% | –
10 | CC(C)c1ccc(CN2CCN(Cc3ccc(C(C)C)cc(O)c3=O)CC2)c(=O)c(O)c1 | 0.92 µM | – | – | –
11 | CC(C)c1cccc(=O)c(O)c1 [HINOKITIOL] | 4.8 µM | 1 | 62% | –
12 | O=c1cccccc1O [TROPOLONE] | > 10 µM | <0.5 | – | –
13 | VITAMIN E | – | – | – | 0.2 µM

— ChEMBL document CHEMBL1154870, “Synthesis of tropolone derivatives and evaluation of their in vitro neuroprotective activity” (Eur J Med Chem, 2010)
